Results from ChEMBL document CHEMBL3351537, “Design, synthesis and biological evaluation of 4-fluoropyrrolidine-2-carbonitrile and octahydrocyclopenta[b]pyrrole-2-carbonitrile derivatives as dipeptidyl peptidase IV inhibitors” (Eur J Med Chem, 2014).
One block for each compound: values may come before it. Active and inactive are the calls of the source. The rule behind the calls is not given here.

What was measured:
Dipeptidyl peptidase 2 = Dipeptidyl peptidase 2 (Homo sapiens, UniProt Q9UHL4); assay: Inhibition of DPP7 (unknown origin) expressed in baculovirus expression system using Nle-Pro-AMC as substrate by continuous fluorometric assay
Prolyl endopeptidase FAP = target: T1, Prolyl endopeptidase FAP (Homo sapiens, UniProt Q12884); assay: Inhibition of FAP (unknown origin) expressed in baculovirus expression system using Nle-Pro-AMC as substrate by continuous fluorometric assay
T1 sequence (Q12884 whole entry): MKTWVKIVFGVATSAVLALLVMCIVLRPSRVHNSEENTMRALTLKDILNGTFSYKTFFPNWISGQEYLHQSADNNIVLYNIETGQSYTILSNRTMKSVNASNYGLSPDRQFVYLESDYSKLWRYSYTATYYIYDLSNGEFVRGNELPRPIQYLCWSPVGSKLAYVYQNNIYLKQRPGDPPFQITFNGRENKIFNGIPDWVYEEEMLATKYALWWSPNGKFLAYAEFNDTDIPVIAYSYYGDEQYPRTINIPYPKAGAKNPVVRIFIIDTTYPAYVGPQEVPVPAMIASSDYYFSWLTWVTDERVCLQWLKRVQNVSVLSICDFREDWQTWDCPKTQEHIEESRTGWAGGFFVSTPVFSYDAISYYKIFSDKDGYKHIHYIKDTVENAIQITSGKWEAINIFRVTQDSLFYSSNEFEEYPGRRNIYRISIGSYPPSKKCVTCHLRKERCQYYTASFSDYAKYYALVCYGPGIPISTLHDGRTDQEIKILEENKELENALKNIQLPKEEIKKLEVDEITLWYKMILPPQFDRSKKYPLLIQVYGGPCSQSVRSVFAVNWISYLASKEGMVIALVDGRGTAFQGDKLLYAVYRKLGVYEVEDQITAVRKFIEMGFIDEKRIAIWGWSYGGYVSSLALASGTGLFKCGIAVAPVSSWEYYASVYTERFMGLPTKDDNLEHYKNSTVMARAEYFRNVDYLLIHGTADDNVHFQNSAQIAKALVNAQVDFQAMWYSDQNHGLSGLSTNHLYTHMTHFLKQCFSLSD

Dipeptidyl peptidase 9 = Dipeptidyl peptidase 9 (Homo sapiens, UniProt Q86TI2); assay: Inhibition of DPP9 (unknown origin) expressed in baculovirus expression system using Ala-Pro-AMC as substrate by continuous fluorometric assay
Mus musculus [1] = assay: Reduction in glucose excursion in ICR mouse compound administered as single dose measured at 15 mins post dose by oral glucose tolerance test; assay type: functional, organism-based
Summary of the method: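 Fasted ICR mice (16 h) given a single oral dose, 5 or 15 mg/kg in 0.5% methylcellulose (10 mL/kg). Oral glucose challenge 2.5 g/kg given 30 min later. Blood glucose read at 0, 15, 30, 60, 90 and 120 min for AUC. Vehicle control included; mean ± SE, Student's t-test.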

Mus musculus [2] = assay: Reduction in fasting blood glucose level in C57BKS db/db mouse at 15 mg/kg/day, po (Rvb =23.0 +/- 1.0 mM); assay type: functional
Mus musculus [3] = assay: Reduction in plasma triglyceride content in C57BKS db/db mouse at 15 mg/kg/day, po (reference value: 1.01 +/- 0.09 mM); assay type: functional
Mus musculus [4] = assay: Reduction in free fatty acid in C57BKS db/db mouse at 15 mg/kg/day, po (reference value: 1.46 +/- 0.10 mM); assay type: functional
Mus musculus [5] = assay: Reduction in random blood glucose level in C57BKS db/db mouse at 15 mg/kg/day, po (Rvb =23.3 +/- 1.0 mM); assay type: functional
Mus musculus [6] = assay: Reduction in total cholesterol content in C57BKS db/db mouse at 15 mg/kg/day, po; assay type: functional, organism-based
[7] = Tmax in Sprague-Dawley rat at 20 mg/kg, po; assay type: ADME, organism-based; parameters: dose 20 mg/kg, route oral; conditions: in vivo
Summary of the method: (§1)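 SD rats dosed orally or intravenously. Blood sampled after dosing and spun to plasma. Plasma deproteinized with methanol containing internal standard, centrifuged, supernatant diluted in methanol and centrifuged again. Compound levels measured by LC/MS/MS. PK parameters were derived from these plasma concentrations.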

[8] = Cmax in Sprague-Dawley rat at 20 mg/kg, po; assay type: ADME, organism-based; parameters: dose 20 mg/kg, route oral; conditions: in vivo; summary of the method: as §1
[9] = AUC (0 to t) in Sprague-Dawley rat at 20 mg/kg, po; assay type: ADME, organism-based; parameters: dose 20 mg/kg, route oral; conditions: plasma; summary of the method: as §1
Rattus norvegicus [10] = assay: AUC (0 to infinity) in Sprague-Dawley rat at 20 mg/kg, po; assay type: ADME, organism-based, Plasma; parameters: time infinity, dose 20 mg/kg, route oral; conditions: in vivo; summary of the method: as §1
[11] = Mean residence time in Sprague-Dawley rat at 20 mg/kg, po; assay type: ADME, organism-based; parameters: dose 20 mg/kg, route oral; conditions: in vivo; summary of the method: as §1
[12] = Half life in Sprague-Dawley rat at 20 mg/kg, po; assay type: ADME, organism-based; parameters: dose 20 mg/kg, route oral; conditions: in vivo; summary of the method: as §1
Rattus norvegicus [13] = assay: Oral bioavailability in Sprague-Dawley rat at 20 mg/kg; assay type: ADME, organism-based; conditions: in vivo; summary of the method: as §1
[14] = Tmax in Sprague-Dawley rat at 10 mg/kg, iv; assay type: ADME, organism-based; parameters: dose 10 mg/kg, route intravenous; conditions: in vivo; summary of the method: as §1
[15] = Cmax in Sprague-Dawley rat at 10 mg/kg, iv; assay type: ADME, organism-based; parameters: dose 10 mg/kg, route intravenous; conditions: in vivo; summary of the method: as §1
[16] = AUC (0 to t) in Sprague-Dawley rat at 10 mg/kg, iv; assay type: ADME, organism-based; parameters: dose 10 mg/kg, route intravenous; conditions: plasma; summary of the method: as §1
Rattus norvegicus [17] = assay: AUC (0 to infinity) in Sprague-Dawley rat at 10 mg/kg, iv; assay type: ADME, organism-based, Plasma; parameters: time infinity, dose 10 mg/kg, route intravenous; conditions: in vivo; summary of the method: as §1
[18] = Mean residence time in Sprague-Dawley rat at 10 mg/kg, iv; assay type: ADME, organism-based; parameters: dose 10 mg/kg, route intravenous; conditions: in vivo; summary of the method: as §1
[19] = Half life in Sprague-Dawley rat at 10 mg/kg, iv; assay type: ADME, organism-based; parameters: dose 10 mg/kg, route intravenous; conditions: in vivo; summary of the method: as §1
[20] = Apparent clearance in Sprague-Dawley rat at 10 mg/kg, iv; assay type: ADME, organism-based; parameters: dose 10 mg/kg, route intravenous; conditions: in vivo, read-out: CL(app) (converted); summary of the method: as §1
[21] = target: T2, Voltage-gated inwardly rectifying potassium channel KCNH2 (Homo sapiens, UniProt Q12809); assay: Inhibition of human ERG expressed in CHO cells after 20 mins by patch clamp assay; assay type: cell-based
[22] = target: T2, Voltage-gated inwardly rectifying potassium channel KCNH2; assay: Inhibition of human ERG expressed in CHO cells after 20 mins by thallium assay; assay type: cell-based
Summary of the method: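 CHO-hERG-ZG cells grown with 100 μg/mL G418 and 100 μg/mL hygromycin B, then seeded and incubated 16–18 h at 37 °C. Cells held in loading buffer 90 min in the dark at RT, switched to assay buffer, and exposed to compound 20 min in the dark at RT. FluxOR thallium flux read on FDSS: baseline to 10 s, stimulus buffer added at 10 s, recording to 180 s.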

Cytochrome P450 3A4 = Cytochrome P450 3A4 (Homo sapiens, UniProt P08684); assay: Inhibition of CYP3A4 (unknown origin); assay type: ADME
Cytochrome P450 2C9 = Cytochrome P450 2C9 (Homo sapiens, UniProt P11712); assay: Inhibition of CYP2C9 (unknown origin); assay type: ADME
Cytochrome P450 2C9, sequence (P11712 whole entry): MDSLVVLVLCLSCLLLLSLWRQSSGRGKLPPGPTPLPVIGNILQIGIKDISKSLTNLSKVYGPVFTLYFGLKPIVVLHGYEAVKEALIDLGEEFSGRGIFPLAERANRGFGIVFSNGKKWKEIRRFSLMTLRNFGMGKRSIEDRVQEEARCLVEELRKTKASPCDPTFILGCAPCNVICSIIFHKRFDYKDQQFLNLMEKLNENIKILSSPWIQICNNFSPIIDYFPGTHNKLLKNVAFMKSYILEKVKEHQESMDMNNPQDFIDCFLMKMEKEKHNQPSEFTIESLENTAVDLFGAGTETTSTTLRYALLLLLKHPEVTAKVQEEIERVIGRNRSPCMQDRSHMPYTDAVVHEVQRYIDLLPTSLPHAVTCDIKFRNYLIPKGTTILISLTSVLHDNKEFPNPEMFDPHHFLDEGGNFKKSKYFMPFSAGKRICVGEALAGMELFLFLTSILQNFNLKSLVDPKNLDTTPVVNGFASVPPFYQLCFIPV

T2 sequence (Q12809 whole entry): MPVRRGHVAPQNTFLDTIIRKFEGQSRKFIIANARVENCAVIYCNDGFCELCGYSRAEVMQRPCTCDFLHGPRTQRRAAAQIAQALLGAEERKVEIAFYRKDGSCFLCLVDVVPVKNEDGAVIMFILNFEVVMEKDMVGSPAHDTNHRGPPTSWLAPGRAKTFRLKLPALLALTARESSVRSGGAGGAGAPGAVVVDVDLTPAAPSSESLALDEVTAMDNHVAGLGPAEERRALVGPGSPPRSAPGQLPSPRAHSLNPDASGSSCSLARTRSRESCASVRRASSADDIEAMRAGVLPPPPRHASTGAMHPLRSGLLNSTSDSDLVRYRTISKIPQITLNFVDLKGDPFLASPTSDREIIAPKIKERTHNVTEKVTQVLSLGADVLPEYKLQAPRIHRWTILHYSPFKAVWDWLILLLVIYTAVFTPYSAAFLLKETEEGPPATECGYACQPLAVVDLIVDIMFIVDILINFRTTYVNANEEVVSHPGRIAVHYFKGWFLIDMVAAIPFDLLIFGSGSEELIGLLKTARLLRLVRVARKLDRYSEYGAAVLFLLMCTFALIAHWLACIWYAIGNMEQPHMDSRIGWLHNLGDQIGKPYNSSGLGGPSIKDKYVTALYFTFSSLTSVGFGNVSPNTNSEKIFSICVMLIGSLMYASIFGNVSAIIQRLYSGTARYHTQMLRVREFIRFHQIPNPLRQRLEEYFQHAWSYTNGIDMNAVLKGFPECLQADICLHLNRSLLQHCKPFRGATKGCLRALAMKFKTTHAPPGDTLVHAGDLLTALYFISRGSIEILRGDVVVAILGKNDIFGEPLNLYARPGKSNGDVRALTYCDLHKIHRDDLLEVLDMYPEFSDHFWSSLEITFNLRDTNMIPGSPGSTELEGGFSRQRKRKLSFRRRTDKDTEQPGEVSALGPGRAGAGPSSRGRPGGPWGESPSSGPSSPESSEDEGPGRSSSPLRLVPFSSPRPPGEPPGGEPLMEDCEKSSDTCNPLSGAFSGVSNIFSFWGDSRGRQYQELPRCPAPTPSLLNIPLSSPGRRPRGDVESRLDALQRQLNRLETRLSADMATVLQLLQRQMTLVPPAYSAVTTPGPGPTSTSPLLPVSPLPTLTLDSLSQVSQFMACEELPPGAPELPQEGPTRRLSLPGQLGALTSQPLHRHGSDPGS
Dipeptidyl peptidase 9, sequence (Q86TI2 whole entry): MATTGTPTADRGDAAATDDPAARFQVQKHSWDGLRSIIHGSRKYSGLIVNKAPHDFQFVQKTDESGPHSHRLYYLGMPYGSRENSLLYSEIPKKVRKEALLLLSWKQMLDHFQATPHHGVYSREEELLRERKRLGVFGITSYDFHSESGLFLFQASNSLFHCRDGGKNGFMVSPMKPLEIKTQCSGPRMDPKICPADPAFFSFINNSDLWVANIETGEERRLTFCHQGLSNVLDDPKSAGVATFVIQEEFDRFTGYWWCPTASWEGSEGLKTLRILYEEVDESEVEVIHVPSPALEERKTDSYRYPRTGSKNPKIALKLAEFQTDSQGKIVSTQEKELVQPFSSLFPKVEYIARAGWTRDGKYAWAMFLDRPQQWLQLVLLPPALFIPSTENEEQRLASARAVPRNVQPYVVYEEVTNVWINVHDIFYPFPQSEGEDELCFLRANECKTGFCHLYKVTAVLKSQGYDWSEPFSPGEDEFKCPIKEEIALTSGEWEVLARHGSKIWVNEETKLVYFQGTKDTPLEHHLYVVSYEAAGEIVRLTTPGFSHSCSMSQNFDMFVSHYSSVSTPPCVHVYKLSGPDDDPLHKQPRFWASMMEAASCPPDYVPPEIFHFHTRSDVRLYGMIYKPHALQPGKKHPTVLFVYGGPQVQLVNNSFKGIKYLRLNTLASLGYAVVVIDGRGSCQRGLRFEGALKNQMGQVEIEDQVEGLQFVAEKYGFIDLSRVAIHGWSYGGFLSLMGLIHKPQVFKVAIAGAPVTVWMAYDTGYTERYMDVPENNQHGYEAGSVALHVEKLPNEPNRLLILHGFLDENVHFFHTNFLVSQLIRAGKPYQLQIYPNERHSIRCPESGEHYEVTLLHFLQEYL
Cytochrome P450 3A4, sequence (P08684 whole entry): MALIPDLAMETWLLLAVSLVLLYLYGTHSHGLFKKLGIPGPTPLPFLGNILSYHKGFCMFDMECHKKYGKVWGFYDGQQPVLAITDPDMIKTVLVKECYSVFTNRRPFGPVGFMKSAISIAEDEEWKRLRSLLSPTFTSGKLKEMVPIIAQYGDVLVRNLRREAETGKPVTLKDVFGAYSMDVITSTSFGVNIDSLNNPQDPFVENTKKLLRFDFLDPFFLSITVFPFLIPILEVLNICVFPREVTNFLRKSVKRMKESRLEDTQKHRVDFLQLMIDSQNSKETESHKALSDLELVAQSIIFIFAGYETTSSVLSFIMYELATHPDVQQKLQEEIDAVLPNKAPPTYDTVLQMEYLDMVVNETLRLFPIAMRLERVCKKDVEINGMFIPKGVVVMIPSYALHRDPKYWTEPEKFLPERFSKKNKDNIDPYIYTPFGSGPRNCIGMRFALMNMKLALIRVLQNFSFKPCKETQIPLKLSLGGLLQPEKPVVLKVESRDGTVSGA

SMILES: Cc1ccccc1C[C@@H](N)CC(=O)N1C[C@@H](F)C[C@H]1C#N
IC50 (Dipeptidyl peptidase 2): Not Active

SMILES: N#C[C@@H]1C[C@H](F)CN1C(=O)C[C@H](N)Cc1ccc(Cl)c(Cl)c1
IC50 (Dipeptidyl peptidase 9): 0.23 µM

SMILES: N#C[C@@H]1C[C@H](F)CN1C(=O)C[C@H](N)Cc1ccccc1Cl
IC50 (Dipeptidyl peptidase 2; read-out: IC50): 130 µM

SMILES: N#C[C@@H]1C[C@@H]2CCC[C@@H]2N1C(=O)C[C@H](N)Cc1cc(F)c(F)cc1F
Activity (Mus musculus [1]): Dose-dependent effect
Activity (Mus musculus [2]): 19.7 mM
Activity (Mus musculus [3]): 0.85 mM
Activity (Mus musculus [4]): 1.43 mEq/L
Activity (Mus musculus [5]): 21.3 mM
Activity (Mus musculus [6]): inactive
Tmax [7]: 0.5 h
Cmax [8]: 509 ng/mL
AUC(0-t) [9]: 2040 ng·h/mL
AUC (Rattus norvegicus [10]): 2360 ng/mL.hr
MRT [11]: 2.81 h
half-life [12]: 2.74 h
F (Rattus norvegicus [13]): 22.8%
Tmax [14]: 0.5 h
Cmax [15]: 1120 ng/mL
AUC(0-t) [16]: 4470 ng·h/mL
AUC (Rattus norvegicus [17]): 4974 ng·h/mL
MRT [18]: 2.71 h
half-life [19]: 2.39 h
clearance [20]: 33.5 mL/min/kg
IC50 [21]: > 40 µM
IC50 [22]: 55.3 µM
IC50 (Cytochrome P450 3A4): 2.25 µM
IC50 (Cytochrome P450 2C9): Not Active

Next, values leading:

IC50 (Prolyl endopeptidase FAP; read-out: IC50): 154 µM
SMILES: N#C[C@@H]1C[C@@H]2CCC[C@@H]2N1C(=O)C[C@H](N)Cc1ccc(F)cc1

IC50 (Dipeptidyl peptidase 2): Not Active
IC50 (Prolyl endopeptidase FAP; read-out: IC50): 110 µM
SMILES: Cc1ccccc1C[C@@H](N)CC(=O)N1[C@H](C#N)C[C@@H]2CCC[C@@H]21

IC50 (Dipeptidyl peptidase 2): Not Active
IC50 (Prolyl endopeptidase FAP): Not Active
SMILES: N#C[C@@H]1C[C@@H]2CCC[C@@H]2N1C(=O)C[C@H](N)Cc1cccc(F)c1
